Assay results from ChEMBL document CHEMBL1212735, “Metronidazole resistance in Prevotella spp. and description of a new nim gene in Prevotella baroniae” (2010).
Converted amounts (≈) assume the structure as drawn.

Columns and labels:
Assay type in all cases: functional
Prevotella baroniae [1] = experiment: Antimicrobial activity against Prevotella baroniae LBN 427 expressing nimI gene assessed as inhibition of growth after three consecutive subcultures on compound free medium by agar dilution method; conditions: Segatella baroniae
How it was run: (§1)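 Stability of induced resistance: metronidazole-selected isolates were subcultured three consecutive times on drug-free brucella blood agar (5% sheep blood, hemin, vitamin K1) under anaerobic conditions, then MIC was redetermined by CLSI agar dilution. Resistance was called stable if the MIC held within ±1 dilution. Duplicate experiments.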

Bacteroides fragilis [2] = experiment: Antimicrobial activity against Bacteroides fragilis ATCC 25285T deficient in nimI gene assessed as inhibition of growth after three consecutive subcultures on compound free medium by agar dilution method
How it was run: (§2)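 Resistance induction: bacterial suspensions were plated on supplemented brucella blood agar with rising metronidazole concentrations. Colonies from the highest concentration were tested by agar dilution. MIC was then redetermined after three consecutive subcultures on drug-free agar. Resistance counted as stable if the MIC held within ±1 dilution. Anaerobic growth at 37°C. Duplicate experiments.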

Prevotella baroniae [3] = experiment: Antimicrobial activity against Prevotella baroniae LBN 466 expressing nim gene assessed as inhibition of growth at 48 hrs by agar dilution method; conditions: Segatella baroniae, LBN 466, 48 h
How it was run: (§3)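 Metronidazole MIC by agar dilution (CLSI M11-A7) on brucella agar with 5% sheep blood, hemin and vitamin K1. Plates were read after 48 h at 35°C under anaerobic conditions. Susceptible was MIC ≤ 4 μg/ml and resistant MIC ≥ 8 μg/ml (EUCAST). B. fragilis ATCC 25285T and B. thetaiotaomicron ATCC 29741 were run as controls. Duplicate assays.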

Prevotella bivia [4] = experiment: Antimicrobial activity against Prevotella bivia LBN 330 deficient in nim gene assessed as inhibition of growth at 48 hrs by agar dilution method; conditions: LBN 330, 48 h; how it was run: as §3
Prevotella nanceiensis [5] = experiment: Antimicrobial activity against slow growing colonies of Prevotella nanceiensis LBN 297 deficient in nim gene assessed as inhibition of growth at 48 hrs by agar dilution method; conditions: Hoylesella nanceiensis, LBN 297, 48 h
How it was run: (§4)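 Metronidazole MIC by agar dilution per CLSI M11-A7 on brucella agar with 5% sheep blood, hemin and vitamin K1. Plates incubated anaerobically at 35°C and read at 48 h, with a second reading after a further 72 h. B. fragilis ATCC 25285T and B. thetaiotaomicron ATCC 29741 served as controls. Done in duplicate; EUCAST breakpoints applied (S ≤4, R ≥8 μg/ml).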

Prevotella bivia [6] = experiment: Antimicrobial activity against slow growing colonies of Prevotella bivia LBP 4 deficient in nim gene assessed as inhibition of growth at 48 hrs by agar dilution method; conditions: LBP 4, 48 h; how it was run: as §4
Prevotella baroniae [7] = experiment: Antimicrobial activity against Prevotella baroniae LBP19 expressing nimI gene assessed as inhibition of growth after three consecutive subcultures on compound free medium by agar dilution method; conditions: Segatella baroniae; how it was run: as §1
Prevotella bivia [8] = experiment: Antimicrobial activity against Prevotella bivia LBN 346 deficient in nim gene assessed as inhibition of growth at 48 hrs by agar dilution method; conditions: LBN 346, 48 h
How it was run: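 Agar dilution MIC on brucella agar with 5% sheep blood, hemin and vitamin K1, following CLSI M11-A7. Plates read after 48 h at 35°C under anaerobic conditions, with B. fragilis ATCC 25285T and B. thetaiotaomicron ATCC 29741 as controls. Assays in duplicate. Isolates kept at −80°C in brucella broth with 15% glycerol. Interpretation used EUCAST breakpoints (S ≤4, R ≥8 μg/ml).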

Prevotella baroniae [9] = experiment: Antimicrobial activity against Prevotella baroniae DSM 16972T expressing nimI gene assessed as inhibition of growth after three consecutive subcultures on compound free medium by agar dilution method; conditions: Segatella baroniae; how it was run: as §1
Prevotella baroniae [10] = experiment: Antimicrobial activity against Prevotella baroniae LBN 475 expressing nim gene assessed as inhibition of growth at 48 hrs by agar dilution method; conditions: Segatella baroniae, LBN 475, 48 h; how it was run: as §3
Prevotella nanceiensis [11] = experiment: Antimicrobial activity against slow growing colonies of Prevotella nanceiensis LBN 293b deficient in nim gene assessed as inhibition of growth at 48 hrs by agar dilution method; conditions: Hoylesella nanceiensis; how it was run: as §4
Prevotella nanceiensis [12] = experiment: Antimicrobial activity against Prevotella nanceiensis LBN 297 deficient in nim gene assessed as inhibition of growth at 48 hrs by agar dilution method; conditions: Hoylesella nanceiensis, LBN 297, 48 h; how it was run: as §3
Prevotella bivia [13] = experiment: Antimicrobial activity against Prevotella bivia LBP 65 deficient in nim gene assessed as inhibition of growth at 48 hrs by agar dilution method; conditions: LBP 65, 48 h; how it was run: as §3
Prevotella bivia [14] = experiment: Antimicrobial activity against slow growing colonies of Prevotella bivia LBN 374 deficient in nim gene assessed as inhibition of growth at 48 hrs by agar dilution method; conditions: LBN 374, 48 h; how it was run: as §4
Bacteroides fragilis [15] = experiment: Antimicrobial activity against Bacteroides fragilis ATCC 25285T deficient in nimI gene assessed as inhibition of growth at 48 hrs by agar dilution method; how it was run: as §3
Prevotella bivia [16] = experiment: Antimicrobial activity against Prevotella bivia LBN 332 deficient in nim gene assessed as inhibition of growth at 48 hrs by agar dilution method; conditions: LBN 332, 48 h; how it was run: as §3
Prevotella baroniae [17] = experiment: Antimicrobial activity against Prevotella baroniae LBN 475 expressing nimI gene assessed as inhibition of growth after several passages on plates containing increasing concentration of compound by agar dilution method; conditions: Segatella baroniae
How it was run: (§5)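 Induction of metronidazole resistance: bacterial suspensions inoculated onto brucella blood agar (5% sheep blood, hemin, vitamin K1) containing metronidazole at increasing concentrations, grown anaerobically at 37°C. Colonies growing at the highest concentration were retested for MIC by CLSI agar dilution on the same agar. Duplicate experiments.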

Prevotella bivia [18] = experiment: Antimicrobial activity against Prevotella bivia LBN 478 deficient in nim gene assessed as inhibition of growth at 48 hrs by agar dilution method; conditions: LBN 478, 48 h; how it was run: as §3
Prevotella bivia [19] = experiment: Antimicrobial activity against Prevotella bivia LBN 371 deficient in nimI gene assessed as inhibition of growth after three consecutive subcultures on compound free medium by agar dilution method; how it was run: as §2
Prevotella buccae = experiment: Antimicrobial activity against Prevotella buccae LBN 465 deficient in nimI gene assessed as inhibition of growth after three consecutive subcultures on compound free medium by agar dilution method; conditions: Segatella buccae; how it was run: as §2
Prevotella baroniae [20] = experiment: Antimicrobial activity against Prevotella baroniae LBN 430 expressing nim gene assessed as inhibition of growth at 48 hrs by agar dilution method; conditions: Segatella baroniae, LBN 430, 48 h; how it was run: as §3
Prevotella bivia [21] = experiment: Antimicrobial activity against slow growing colonies of Prevotella bivia LBN 350 deficient in nim gene assessed as inhibition of growth at 48 hrs by agar dilution method; conditions: LBN 350, 48 h
How it was run: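 Slowly growing colonies inside the Etest inhibition zone, seen after prolonged incubation (an additional 72 h after the 48 h reading), were subcultured without antibiotic. They were then retested for metronidazole MIC by agar dilution on supplemented brucella blood agar under anaerobic conditions.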

Prevotella nanceiensis [22] = experiment: Antimicrobial activity against Prevotella nanceiensis LBN 293b deficient in nimI gene assessed as inhibition of growth after several passages on plates containing increasing concentration of compound by agar dilution method; conditions: Hoylesella nanceiensis; how it was run: as §5
Prevotella nanceiensis [23] = experiment: Antimicrobial activity against Prevotella nanceiensis LBP 66 deficient in nim gene assessed as inhibition of growth at 48 hrs by agar dilution method; conditions: Hoylesella nanceiensis, LBP 66, 48 h; how it was run: as §3
Prevotella bivia [24] = experiment: Antimicrobial activity against slow growing colonies of Prevotella bivia LBN 445 deficient in nim gene assessed as inhibition of growth at 48 hrs by agar dilution method; conditions: LBN 445, 48 h; how it was run: as §4
Prevotella bivia [25] = experiment: Antimicrobial activity against Prevotella bivia LBN 339 deficient in nim gene assessed as inhibition of growth at 48 hrs by agar dilution method; conditions: LBN 339, 48 h; how it was run: as §3

## Cc1ncc([N+](=O)[O-])n1CCO [METRONIDAZOLE]
Prevotella baroniae [1]
  MIC: 128 µg/mL (≈ 748 µM)
Bacteroides fragilis [2]
  MIC: 128 µg/mL (≈ 748 µM)
Prevotella baroniae [3]
  MIC: 2 µg/mL (≈ 11.7 µM)
Prevotella bivia [4]
  MIC: 2 µg/mL (≈ 11.7 µM)
Prevotella nanceiensis [5]
  MIC: 16 µg/mL (≈ 93.5 µM)
Prevotella bivia [6]
  MIC: 32 µg/mL (≈ 187 µM)
Prevotella baroniae [7]
  MIC: 128 µg/mL (≈ 748 µM)
Prevotella bivia [8]
  MIC: 1 µg/mL (≈ 5.84 µM)
Prevotella baroniae [9]
  MIC: 16 µg/mL (≈ 93.5 µM)
Prevotella baroniae [10]
  MIC: 4 µg/mL (≈ 23.4 µM)
Prevotella nanceiensis [11]
  MIC: 32 µg/mL (≈ 187 µM)
Prevotella nanceiensis [12]
  MIC: 2 µg/mL (≈ 11.7 µM)
Prevotella bivia [13]
  MIC: 4 µg/mL (≈ 23.4 µM)
Prevotella bivia [14]
  MIC: 8 µg/mL (≈ 46.7 µM)
Bacteroides fragilis [15]
  MIC: 0.5 µg/mL (≈ 2.92 µM)
Prevotella bivia [16]
  MIC: 4 µg/mL (≈ 23.4 µM)
Prevotella baroniae [17]
  MIC: 256 µg/mL (≈ 1500 µM)
Prevotella bivia [18]
  MIC: 4 µg/mL (≈ 23.4 µM)
Prevotella bivia [19]
  MIC: > 256 µg/mL
Prevotella buccae
  MIC: 64 µg/mL (≈ 374 µM)
Prevotella baroniae [20]
  MIC: 4 µg/mL (≈ 23.4 µM)
Prevotella bivia [21]
  MIC: 16 µg/mL (≈ 93.5 µM)
Prevotella nanceiensis [22]
  MIC: 256 µg/mL (≈ 1500 µM)
Prevotella nanceiensis [23]
  MIC: 2 µg/mL (≈ 11.7 µM)
Prevotella bivia [24]
  MIC: 16 µg/mL (≈ 93.5 µM)
Prevotella bivia [25]
  MIC: 2 µg/mL (≈ 11.7 µM)
